Screening data (PubChem)
EBI2 block: EBI2 (human) antagonism; P32249; EBI2 beta-arrestin recruitment, luminescence, 7a,25-OHC stimulated; inhibition, % at 5 µM; actives 0.81% (n = 360,000); AID 651636; in the data active = inhibition above about 38%;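 note: enzyme fragment complementation signal reports receptor beta-arrestin coupling in cells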
Target sequence (P32249 whole entry, looked up, the tested form may be a part): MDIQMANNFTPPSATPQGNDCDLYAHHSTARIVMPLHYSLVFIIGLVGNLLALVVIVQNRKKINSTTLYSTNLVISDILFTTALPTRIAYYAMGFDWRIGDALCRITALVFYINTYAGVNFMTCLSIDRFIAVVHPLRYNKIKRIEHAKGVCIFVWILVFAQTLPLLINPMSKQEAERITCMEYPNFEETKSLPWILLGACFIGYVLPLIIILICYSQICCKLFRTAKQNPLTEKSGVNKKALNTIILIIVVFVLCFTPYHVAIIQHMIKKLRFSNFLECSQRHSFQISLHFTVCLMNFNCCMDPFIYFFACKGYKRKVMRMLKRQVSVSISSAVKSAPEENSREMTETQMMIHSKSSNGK
APJ agonist: agonists of human APJ apelin receptor | P35414 | CHO-K1 APJ PathHunter beta-arrestin, luminescence; 0% DMSO wells, 100% apelin | activation, % at 20 µM | actives 0.11% (n = 330,000);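 active = activation more than six SD over the plate average, tested at 20 µM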
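Incubation: overnight seeding, 90 min compound at 25 °C, 1 h detection; test system: PathHunter CHO-K1 APJ (AGTRL-1) beta-arrestin reporter cells; amount: 1000 cells/well; doses: one dose, 20 µM compound, 1% DMSO; measured by: beta-gal luminescence; measure: agonist-driven arrestin binding to APJ; benchmarks: negative DMSO alone, positive Apelin-13 at 10 nM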
TAG inh: triacylglycerol accumulation inhibition. H9c2 cells, Nile Red lipid (TAG) fluorescence; cells loaded with 200 µM oleic acid. inhibition, % at 12.5 µM. actives 0.66% (n = 230,000). AID 651582;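 active = pattern-corrected inhibition of lipid staining of at least 50% with the nuclear-stain viability signal not falling by more than 50%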
CCR6 antagonist: antagonists of human CCR6 receptor. CHO-K1 CCR6 PathHunter beta-arrestin, luminescence, CCL20-stimulated. P51684. AID 493098. inhibition, % at 20 µM. actives 0.49% (n = 340,000);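 active = compounds whose inhibition of the agonist-driven luminescence signal at 20 µM reaches about 50%, limit read from the data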;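 note: cells stimulated with CCL20 at 14 nM final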
CXCR6 block: blocks human CXCR6 beta-arrestin recruitment. O00574. CHO-K1 PathHunter CXCR6 beta-arrestin, luminescence. inhibition, % at 20 µM. actives 0.36% (n = 360,000); in the data active = inhibition above about 34%, passing the limit was not always enough;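 note: antagonist mode with CXCL16 agonist at 10 nM final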
Target sequence (O00574 whole entry, looked up): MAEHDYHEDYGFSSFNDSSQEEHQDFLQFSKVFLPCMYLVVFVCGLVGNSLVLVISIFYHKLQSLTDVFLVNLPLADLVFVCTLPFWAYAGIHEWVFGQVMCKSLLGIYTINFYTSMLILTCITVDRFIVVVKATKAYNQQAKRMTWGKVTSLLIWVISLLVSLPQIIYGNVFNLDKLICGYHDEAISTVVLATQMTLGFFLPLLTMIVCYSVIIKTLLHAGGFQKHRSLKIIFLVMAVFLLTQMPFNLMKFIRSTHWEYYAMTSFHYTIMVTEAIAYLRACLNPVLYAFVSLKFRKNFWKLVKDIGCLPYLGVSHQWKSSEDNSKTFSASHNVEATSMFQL
APJ antagonist: antagonists of human APJ apelin receptor. P35414. CHO-K1 APJ beta-arrestin complementation, luminescence. inhibition, % at 20 µM. actives 0.32% (n = 330,000);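 active = inhibition above about 40% at 20 µM, limit read from the data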;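 note: cells challenged with 10 nM apelin-13 agonist together with compound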
H9c2 TAG conf: triacylglycerol accumulation inhibition, confirmation. shares compounds with TAG inh. H9c2 lipid accumulation, Nile Red fluorescence; cells loaded with 200 µM oleic acid. inhibition, % at 12.5 µM. actives 71% (n = 990);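 active = mean inhibition across replicates of 40% or more; inactive = mean inhibition below 40%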
Of the large screens only hits and unclear results are named; the others gave an inactive call (follow-up assays come after a bar, where shown). Only some compounds are listed: those with a hit (about 1.9% of all), similar ones and a draw of the others.

O=C(NCCC(F)(F)F)c1cccc2c(-c3ccc(F)c(F)c3)coc12	none (no result: APJ agonist, CCR6 antagonist, APJ antagonist)
Cc1cc(NC(=O)c2cc(-c3ccncc3)nc3c(C)cccc23)no1	TAG inh 64 | H9c2 TAG conf 66
COCCN(Cc1ccccc1)C(=O)C1CCN(C(=O)Nc2ccccc2)CC1	TAG inh 54 | H9c2 TAG conf 45
COc1ccc2[nH]c3c(c2c1)CCN1C(=O)C(CC(=O)NC/C=C(\C)CCC=C(C)C)C[C@H](C(=O)N(C(C)C)C(C)C)[C@@]31C (some centres undefined)	TAG inh 55 (no result: APJ agonist, APJ antagonist) | H9c2 TAG conf 55
CC(C)(C)NCCC(O)c1cc(C(F)(F)F)nc2c(C(F)(F)F)cccc12 (centres undefined)	TAG inh 65 (no result: APJ agonist, APJ antagonist) | H9c2 TAG conf 63
Cc1ccc(F)c(Oc2cc(NN3CCCCC3)c([N+](=O)[O-])cc2[N+](=O)[O-])c1	TAG inh 50 | H9c2 TAG conf inactive
COc1ccc(Cn2cc(CN3CC(N4CCN(C5CCN(C)CC5)CC4)CS3(=O)=O)nn2)cc1 (centres undefined)	none (no result: APJ agonist, TAG inh, CCR6 antagonist, APJ antagonist)
CCN(CC)CCNc1nc2cc(OC)c(OC)cc2c2nc(-c3ccccc3)nn12	TAG inh 64 | H9c2 TAG conf 46
COc1cc2c(cc1[N+](=O)[O-])-c1ccc([N+](=O)[O-])cc1C2=NNC(N)=S	TAG inh 52 (no result: APJ agonist, CCR6 antagonist, APJ antagonist) | H9c2 TAG conf 42
CC1(C)Cc2c(C#N)c(SCC(=O)c3ccccc3)nc(N3CCOCC3)c2CS1	TAG inh 51 | H9c2 TAG conf 59
CN=C1c2cc3cc(OC)ccc3n2CCN1Cc1ccccc1	TAG inh 57 (no result: APJ agonist, APJ antagonist) | H9c2 TAG conf 51
CN(C)c1ccc(C(=O)Nc2ccc(CN3CCS(=O)(=O)CC3)cc2)cc1	none
Cc1cc(=O)oc(C)c1C(=O)Nc1cccc(F)c1	TAG inh 51 | H9c2 TAG conf inactive
CCOc1ccc(NC(=O)CN(C)C(=O)c2ccccc2-n2cnnn2)cc1OCC	none
N/C(=N\c1nc2ccccc2o1)NC(=O)c1ccc(F)cc1	TAG inh 66 | H9c2 TAG conf 45
Cc1ccc(-n2nc(C(=O)NCc3ccc(C)o3)c3c4ccccc4n(C)c3c2=O)cc1	TAG inh 53 | H9c2 TAG conf inactive
O=C(c1ccoc1)N1CCN(c2cc(-c3cccnc3)nc3cc(-c4cccc(Cl)c4)nn23)CC1	TAG inh 52 (no result: APJ agonist, CCR6 antagonist, APJ antagonist) | H9c2 TAG conf 41
CC(C(=O)Nc1ccc2[nH]c(=O)[nH]c2c1)N1CCN(Cc2ccc3c(c2)OCO3)CC1 (centres undefined)	none
CCN=c1scc(-c2ccc3c(c2)NC(=O)CO3)n1N=C1CCCC1	none
COc1cc(/C(O)=C(\C#N)c2nc3ccccc3[nH]2)cc(OC)c1OC	none
CSc1nc(N(C)NC(=O)c2ccc(Cl)cc2)c2ccccc2n1	TAG inh 65 | H9c2 TAG conf 66
COc1ccccc1-c1cc(C(F)(F)F)nc(S(=O)(=O)CCCC(=O)NC(C)C)n1	TAG inh 66 | H9c2 TAG conf 90
COc1cc(OC)cc(-c2c(C#Cc3ccsc3)c3cc(-c4cc(OC)c(OC)c(OC)c4)ccc3n2C)c1	none
CCN(CC)S(=O)(=O)c1ccc(/C=C/C(=O)OCC(=O)NCc2ccco2)cc1	none
Cc1cccc(NC(=O)NNC(=O)CCc2ccccc2)c1	none
O=C(COc1cccnc1[N+](=O)[O-])Nc1cccc(Br)c1	none
Cc1cc(C)nc(NC(=NCCc2c[nH]c3ccccc23)NC(=O)Nc2ccc(Cl)c(Cl)c2)n1	TAG inh 67 | H9c2 TAG conf 70
CCCOc1ccc(C(=O)Nc2ccc(N3CCN(C(=O)c4ccco4)CC3)cc2)cc1	none
O=C(COc1ccc(Cl)cc1Br)Nc1cccc(S(=O)(=O)N2CCCC2)c1	none
Oc1ccc(C[C@H]2CN([C@@H](Cc3ccccc3)CN3CCC[C@@H]3CN3C(=S)NC[C@@H]3Cc3ccccc3)C(=S)N2CC2CCCCC2)cc1	none (no result: APJ agonist, TAG inh, CCR6 antagonist, APJ antagonist)
O=c1nc(N/N=C/C=C/c2ccccc2)cn[nH]1	TAG inh 64 | H9c2 TAG conf inactive
CCOC(=O)C1(CCc2ccccc2)CCN(C(=O)CCn2cncn2)CC1	none
FC(F)Oc1ccc(-c2csc(NNC3=NCCCCC3)n2)cc1	TAG inh 119 | H9c2 TAG conf 125
CC(C)(C)c1ccc(C(=O)NNc2cc(N3CCCCC3)nc(N3CCCCC3)n2)cc1	TAG inh 60 | H9c2 TAG conf inactive
C=CCC[C@H](Cc1ccc(F)cc1)C(=O)OC[C@H](C)NC(=O)[C@@H](CC=C)CC(=O)N[C@H](CO)Cc1ccccc1	TAG inh 55 | H9c2 TAG conf 44
COCCNCc1ccccc1[N+](=O)[O-]	none
N#CC1=C(SCC(=O)c2ccc(Br)cc2)NC2=C(C(=O)CCC2)C1c1ccco1 (centres undefined)	TAG inh 57 | H9c2 TAG conf inactive
CCCc1ccc(Oc2coc3cc(OCC(=O)Nc4ccccc4C)ccc3c2=O)cc1	none (no result: TAG inh)
CCOC(=O)c1cc(-c2ccncc2)nc2c1c(C)nn2-c1ccccn1	TAG inh 68 | H9c2 TAG conf 43
Brc1ccc(-c2csc(NNC3=NCCCCC3)n2)cc1	TAG inh 130 | H9c2 TAG conf 129
CCOC(=O)c1[nH]c(C)c(C(=O)Nc2cc(Cl)ccc2C)c1C	none (no result: TAG inh)
CC(C)C[C@H]1CNC(=S)N1C[C@H]1CCCN1C[C@H](CC(C)C)N1C[C@H](CC(C)C)N(CCc2ccccc2)C1=S	none (no result: APJ agonist, TAG inh, CCR6 antagonist, APJ antagonist)
O=C(CN1CCN(Cc2ccccc2)CC1)N/N=C/c1ccco1	none
COc1ccc(OC)c(/C=C/c2ccnc3ccccc23)c1	none (no result: APJ agonist, APJ antagonist)
CCC(C)NCCOCCOc1ccc(Cl)c2ccccc12 (centres undefined)	TAG inh 53 | H9c2 TAG conf 45
CCC(C)NCCOCCOc1ccc(Cl)c(C)c1C (centres undefined)	none
c1cc(-c2ccc3nncn3c2)ccc1CN1CCOCC1	none (no result: APJ agonist, CCR6 antagonist, APJ antagonist)
CC(=O)N1CCN(C(=O)c2ccc(Oc3ccccc3)cc2)CC1	none
O=C(Nc1ccccc1N1CCCC1)C1CCN(C(=O)c2ccc(Cl)cc2)CC1	none
O=C(c1ccoc1)N1CCN(c2cc(-c3ccccc3)nc3cc(-c4ccc(Br)cc4)nn23)CC1	TAG inh 75 (no result: APJ agonist, CCR6 antagonist, APJ antagonist) | H9c2 TAG conf 65
OC(c1ccc(F)c(F)c1)c1ncc(-c2cccc(F)c2)[nH]1 (centres undefined)	none (no result: APJ agonist, CCR6 antagonist, APJ antagonist)
Cc1ccc(N2CC(C(=O)Nc3ccc(S(=O)(=O)N4CCOCC4)cc3)CC2=O)cc1Cl (centres undefined)	none
NC(Cc1ccc(C(F)(F)F)cc1)c1csc(Nc2nncc3ccccc23)n1 (centres undefined)	TAG inh 52 (no result: APJ agonist, CCR6 antagonist, APJ antagonist) | H9c2 TAG conf 68
Cc1nc(N/N=C/c2cccc(F)c2)cc(N2CCOCC2)n1	TAG inh 64 | H9c2 TAG conf 68
COc1ccc(S(=O)(=O)N(C)C[C@@H]2OCCCC[C@H](C)Oc3ccc(NC(=O)Nc4ccc(C(F)(F)F)cc4)cc3C(=O)N([C@H](C)CO)C[C@H]2C)cc1	TAG inh 59 (no result: APJ agonist, CCR6 antagonist, APJ antagonist) | H9c2 TAG conf 44
